Data taken from ChEMBL document CHEMBL1152351, “Synthesis of a series of novel dihydroartemisinin derivatives containing a substituted chalcone with greater cytotoxic effects in leukemia cells” (Bioorg Med Chem Lett, 2009).
Activity calls are given as the source filed them. The rule behind the calls is not given here.

Legend:
HL-60 [1] = assay: Inhibition of human HL60 cell proliferation after 72 hrs by trypan blue exclusion assay; type: functional
Procedure, shortened: (§1)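 HL-60 cells treated 72 h, then counted with trypan blue exclusion. IG50 is the concentration giving 50% inhibition of proliferation. IC50 is the concentration giving 50% loss of viability.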

HL-60 [2] = assay: Cytotoxicity against human HL60 cells after 72 hrs by trypan blue exclusion assay; type: functional, cell-based; settings: HL-60, 72 h; procedure, shortened: as §1
HL-60 [3] = assay: Growth inhibition of human HL60 cells at 1 uM after 72 hrs by trypan blue exclusion assay; type: functional, cell-based
HL-60 [4] = assay: Induction of apoptosis in human HL60 cells assessed as occurrence of nuclear shrinkage, blebbing and apoptotic bodies at 0.2 uM after 24 hrs by acridine orange and ethidium bromide staining; type: functional
Procedure, shortened: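 HL-60 cells exposed 12 h and 24 h, stained with acridine orange and ethidium bromide, and viewed by fluorescence microscopy. Cells showing nuclear shrinkage, blebbing or apoptotic bodies were scored apoptotic. Percentage taken from 300 cells counted. Mean ± SD of three independent experiments.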

HL-60 [5] = assay: Cell cycle arrest in human HL60 cells assessed as accumulation at subG1 phase at 0.8 uM after 24 hrs using propidium iodide staining by flow cytometry; type: functional
Procedure, shortened: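 HL-60 cells exposed 24 h; propidium iodide staining, then flow cytometry. The subG1 population is scored as apoptotic cells. Mean ± SD from three independent experiments.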

HL-60 [6] = assay: Induction of apoptosis in human HL60 cells assessed as DNA fragmentation at 0.8 uM after 24 hrs using ethidium bromide staining by DNA gel electrophoresis; type: functional, cell-based
Procedure, shortened: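 HL-60 cells exposed 24 h. DNA resolved by gel electrophoresis and the fragmented DNA visualized by ethidium bromide staining.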

P388 [7] = assay: Growth inhibition of mouse P388 cells after 72 hrs by trypan blue exclusion assay; type: functional
P388 [8] = assay: Growth inhibition of adriamycin-resistant mouse P388 cells after 72 hrs by trypan blue exclusion assay; type: functional
HL-60 [9] = assay: Induction of apoptosis in human HL60 cells assessed as occurrence of nuclear shrinkage, blebbing and apoptotic bodies at 2 uM after 24 hrs by acridine orange and ethidium bromide staining; type: functional, cell-based
Procedure, shortened: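 HL-60 cells treated 12 h and 24 h; stained with acridine orange and ethidium bromide, fluorescence microscopy; cells with nuclear shrinkage, blebbing or apoptotic bodies counted as apoptotic among 300 cells observed; percentage calculated. Three independent experiments, mean ± SD.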

HL-60 [10] = assay: Cell cycle arrest in human HL60 cells assessed as accumulation at subG1 phase at 4 uM after 24 hrs using propidium iodide staining by flow cytometry; type: functional, cell-based
Procedure, shortened: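 HL-60 cells exposed 24 h; propidium iodide staining, flow cytometry; apoptotic cells scored as sub-G1 fraction. Three independent experiments, mean ± SD.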

HL-60 [11] = assay: Induction of apoptosis in human HL60 cells assessed as DNA fragmentation at 4 uM after 24 hrs using ethidium bromide staining by DNA gel electrophoresis; type: functional, cell-based
Procedure, shortened: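 HL-60 cells treated 24 h; DNA fragmentation resolved by DNA gel electrophoresis and visualized after ethidium bromide staining.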

| SMILES | IG50 (HL-60 [1]) [µM] | IC50 (HL-60 [2]) [nM] | growth inhibition (GI) (HL-60 [3]) | further results |
| --- | --- | --- | --- | --- |
| C[C@H]1[C@H](OC(=O)COc2ccc(C(=O)/C=C/c3ccc(Br)cc3)cc2)O[C@@H]2O[C@]3(C)CC[C@H]4[C@H](C)CC[C@@H]1[C@@]24OO3 | 0.314 | 636 | inactive | – |
| COc1ccccc1/C=C/C(=O)c1ccc(OCCO[C@H]2O[C@@H]3O[C@]4(C)CC[C@H]5[C@H](C)CC[C@@H]([C@H]2C)[C@@]35OO4)cc1 | 0.165 | 134 | inactive | – |
| COc1cccc(/C=C/C(=O)c2ccc(OCCO[C@H]3O[C@@H]4C[C@]5(C)CC[C@H]6[C@H](C)CC[C@@H]([C@H]3C)[C@@]46OO5)cc2)c1OC | 0.079 | 194 | inactive | – |
| COc1ccc(/C=C/C(=O)c2ccc(OCC(=O)O[C@@H]3O[C@@H]4O[C@]5(C)CC[C@H]6[C@H](C)CC[C@@H]([C@H]3C)[C@@]46OO5)cc2)cc1 | 0.174 | 394 | inactive | – |
| O=C(/C=C/c1ccccc1)c1ccccc1 | – | – | inactive | – |
| CCOc1ccc(/C=C/C(=O)c2ccc(OCC(=O)O[C@@H]3O[C@@H]4O[C@]5(C)CC[C@H]6[C@H](C)CC[C@@H]([C@H]3C)[C@@]46OO5)cc2)cc1 | 0.286 | 734 | inactive | – |
| C[C@H]1[C@H](OC(=O)COc2ccc(C(=O)/C=C/c3ccc(Cl)cc3)cc2)O[C@@H]2O[C@]3(C)CC[C@H]4[C@H](C)CC[C@@H]1[C@@]24OO3 | 0.276 | 537 | inactive | – |
| C[C@H]1[C@@H](OCCOc2ccc(C(=O)/C=C/c3ccc(Br)cc3)cc2)O[C@@H]2O[C@]3(C)CC[C@H]4[C@H](C)CC[C@@H]1[C@@]24OO3 | 0.04 | 80 | inactive | Activity (HL-60 [4]): 50%; Activity (HL-60 [5]): 80%; Activity (HL-60 [6]): Active; Activity (P388 [7]): 0.098 µM; Activity (P388 [8]): 0.155 µM |
| COc1cccc2c1C(=O)c1c(O)c3c(c(O)c1C2=O)C[C@@](O)(C(=O)CO)C[C@@H]3O[C@H]1C[C@H](N)[C@H](O)[C@H](C)O1 [DOXORUBICIN] | – | – | – | IG50 (P388 [7]): 0.019 µM; IG50 (P388 [8]): 3.73 µM |
| C[C@H]1[C@@H](OCCOc2ccc(C(=O)/C=C/c3ccc4c(c3)OCO4)cc2)O[C@@H]2O[C@]3(C)CC[C@H]4[C@H](C)CC[C@@H]1[C@@]24OO3 | 0.059 | 89 | inactive | Activity (HL-60 [4]): 50%; Activity (HL-60 [5]): 80%; Activity (HL-60 [6]): Active; IG50 (P388 [7]): 0.096 µM; IG50 (P388 [8]): 0.178 µM |
| COc1ccc(/C=C/C(=O)c2ccc(OCCO[C@H]3O[C@@H]4O[C@]5(C)CC[C@H]6[C@H](C)CC[C@@H]([C@H]3C)[C@@]46OO5)cc2)cc1 | 0.214 | 147 | inactive | – |
| C[C@H]1[C@@H](O)O[C@@H]2O[C@@]3(C)CC[C@H]4[C@H](C)CC[C@@H]1[C@@]24OO3 [ARTENIMOL] | 0.73 | 2900 | – | Activity (HL-60 [9]): Active; Activity (HL-60 [10]): Active; Activity (HL-60 [11]): Active; Activity (P388 [7]): 2.3 µM; Activity (P388 [8]): 1.51 µM |
| COc1ccc(/C=C/C(=O)c2ccc(OCCO[C@H]3O[C@@H]4O[C@]5(C)CC[C@H]6[C@H](C)CC[C@@H]([C@H]3C)[C@@]46OO5)cc2)cc1OC | 0.09 | 300 | inactive | – |
| C[C@H]1[C@@H](OCCOc2ccc(C(=O)/C=C/c3ccccc3Cl)cc2)O[C@@H]2O[C@]3(C)CC[C@H]4[C@H](C)CC[C@@H]1[C@@]24OO3 | 0.119 | 136 | inactive | – |
| CCOc1ccc(/C=C/C(=O)c2ccc(OCCO[C@H]3O[C@@H]4O[C@]5(C)CC[C@H]6[C@H](C)CC[C@@H]([C@H]3C)[C@@]46OO5)cc2)cc1 | 0.121 | 110 | inactive | – |
| COc1cc(/C=C/C(=O)c2ccc(OCCO[C@H]3O[C@@H]4O[C@]5(C)CC[C@H]6[C@H](C)CC[C@@H]([C@H]3C)[C@@]46OO5)cc2)cc(OC)c1OC | 0.07 | 219 | inactive | – |
| C[C@H]1[C@@H](OCCOc2ccc(C(=O)/C=C/c3ccc(Cl)cc3)cc2)O[C@@H]2O[C@]3(C)CC[C@H]4[C@H](C)CC[C@@H]1[C@@]24OO3 | 0.106 | 130 | inactive | – |
| C[C@H]1[C@@H](OCCOc2ccc(C(=O)/C=C/c3ccccc3)cc2)O[C@@H]2O[C@]3(C)CC[C@H]4[C@H](C)CC[C@@H]1[C@@]24OO3 | 0.208 | 193 | inactive | – |
